Data from ChEMBL document CHEMBL1148523, “Synthesis and biological evaluation of novel pyridazinone-based alpha4 integrin receptor antagonists” (J Med Chem, 2006).

Assays:
Integrin alpha-4/beta-1 = Integrin alpha-4/beta-1 (Homo sapiens, UniProt P05556+P13612); test: Inhibition of binding of alpha4beta1 integrin receptor expressed in human Ramos cells to immobilized VCAM1; format: cell-based
[1] = AUC in rat at 30 mg/kg, po; format: ADME, organism-based; set-up: dose 30 mg/kg, route oral; settings: plasma
Outline: (§1)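 Rats were given 3 mg/kg iv or 30 mg/kg by oral gavage (oral vehicle 10% PEG 400 in PBS, pH 7.0-7.5). Heparinized blood was sampled after dosing and the plasma stored at -70 °C. Analysis was by LC-MS-MS with multiple reaction monitoring, using plasma calibration standards of 0.01-10 µM (LOQ 0.01 µM). For ester prodrugs, the parent acid was quantified. AUC was taken after oral dosing and t1/2 after iv dosing.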

[2] = Half life in rat at 3 mg/kg, iv; format: ADME, organism-based; set-up: dose 3 mg/kg, route intravenous; settings: in vivo; outline: as §1
[3] = Oral bioavailability in rat at 30 mg/kg, po and 3 mg/kg, iv; format: ADME, organism-based; settings: in vivo; outline: as §1
Integrin alpha-4/beta-7 = biological target: T1, Integrin alpha-4/beta-7 (Homo sapiens, UniProt P13612+P26010); test: Inhibition of binding of alpha-4-beta-7 integrin receptor expressed in human K562 cells to immobilized MAdCAM1; format: cell-based
T1 sequence (P13612 whole entry): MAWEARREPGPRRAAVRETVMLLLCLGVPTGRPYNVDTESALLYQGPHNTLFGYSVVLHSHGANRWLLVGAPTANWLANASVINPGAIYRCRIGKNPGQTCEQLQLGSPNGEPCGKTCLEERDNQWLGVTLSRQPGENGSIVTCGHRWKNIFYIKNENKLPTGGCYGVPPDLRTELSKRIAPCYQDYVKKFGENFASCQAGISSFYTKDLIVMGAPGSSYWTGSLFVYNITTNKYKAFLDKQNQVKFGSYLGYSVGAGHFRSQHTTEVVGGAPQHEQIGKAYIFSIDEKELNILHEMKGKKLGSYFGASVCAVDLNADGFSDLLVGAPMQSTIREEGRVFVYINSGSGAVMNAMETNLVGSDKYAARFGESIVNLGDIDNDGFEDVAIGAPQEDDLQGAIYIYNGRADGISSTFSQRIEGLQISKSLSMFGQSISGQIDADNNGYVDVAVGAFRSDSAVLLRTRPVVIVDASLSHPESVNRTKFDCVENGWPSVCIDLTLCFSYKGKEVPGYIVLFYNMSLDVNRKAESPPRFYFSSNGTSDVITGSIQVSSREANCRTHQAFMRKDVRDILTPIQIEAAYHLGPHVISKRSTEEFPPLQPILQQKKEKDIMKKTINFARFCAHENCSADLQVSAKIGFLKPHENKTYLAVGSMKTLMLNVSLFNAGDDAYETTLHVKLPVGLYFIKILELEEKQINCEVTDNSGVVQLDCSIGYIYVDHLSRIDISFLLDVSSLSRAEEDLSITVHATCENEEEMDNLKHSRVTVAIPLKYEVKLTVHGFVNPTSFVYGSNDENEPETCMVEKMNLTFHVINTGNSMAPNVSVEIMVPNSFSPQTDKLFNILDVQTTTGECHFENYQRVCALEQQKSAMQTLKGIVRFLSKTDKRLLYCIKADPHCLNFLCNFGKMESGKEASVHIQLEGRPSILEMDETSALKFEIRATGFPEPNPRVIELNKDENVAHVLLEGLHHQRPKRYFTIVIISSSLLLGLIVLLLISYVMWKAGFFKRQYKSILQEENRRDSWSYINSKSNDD
T1 sequence (P26010 whole entry): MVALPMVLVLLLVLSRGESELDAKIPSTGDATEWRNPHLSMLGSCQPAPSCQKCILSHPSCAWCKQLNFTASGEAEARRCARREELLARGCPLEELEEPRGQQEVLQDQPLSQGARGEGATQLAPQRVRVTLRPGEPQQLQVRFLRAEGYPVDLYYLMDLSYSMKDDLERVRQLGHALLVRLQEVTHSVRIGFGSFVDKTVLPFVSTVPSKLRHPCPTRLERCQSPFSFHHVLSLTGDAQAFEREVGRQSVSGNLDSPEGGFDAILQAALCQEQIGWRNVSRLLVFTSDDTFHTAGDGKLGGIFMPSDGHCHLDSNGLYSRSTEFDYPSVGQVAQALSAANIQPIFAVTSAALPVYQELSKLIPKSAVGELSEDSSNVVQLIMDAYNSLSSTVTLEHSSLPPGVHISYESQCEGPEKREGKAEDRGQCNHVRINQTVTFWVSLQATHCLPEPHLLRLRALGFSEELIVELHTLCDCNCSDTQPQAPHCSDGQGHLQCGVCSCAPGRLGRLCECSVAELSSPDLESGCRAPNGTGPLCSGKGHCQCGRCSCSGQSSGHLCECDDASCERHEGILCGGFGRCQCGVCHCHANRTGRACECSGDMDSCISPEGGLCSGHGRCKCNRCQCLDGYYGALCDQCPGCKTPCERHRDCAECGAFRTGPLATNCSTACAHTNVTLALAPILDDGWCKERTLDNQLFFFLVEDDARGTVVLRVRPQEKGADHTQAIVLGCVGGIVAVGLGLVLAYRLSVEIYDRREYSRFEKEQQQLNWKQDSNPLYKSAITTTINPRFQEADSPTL

[4] = Clearance in rat at 3 mg/kg, iv; format: ADME, organism-based; set-up: dose 3 mg/kg, route intravenous; settings: in vivo; outline: as §1
[5] = Volume of distribution in rat at 3 mg/kg, iv; format: ADME, organism-based; set-up: dose 3 mg/kg, route intravenous; settings: in vivo, read-out: Vdss; outline: as §1
[6] = Inhibition of adhesion of human Ramos cell to TNF-alpha-stimulated HUVEC cells mediated by VCAM1; format: functional, cell-based
[7] = Inhibition of adhesion of human U937 cell to LPS-stimulated HUVEC cells mediated by ICAM1/VCAM1; format: functional, cell-based
[8] = Inhibition of adhesion of human HL60 cell to TNF-alpha-stimulated HUVEC cells mediated by ELAM1; format: functional, cell-based
Mus musculus = test: Inhibition of DSS-induced colitis in mouse at 60 mg/kg, po after 7 days; format: functional; settings: 168 h
Outline: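 Female Balb/c mice, 11-14 weeks old (n = 10/group), drank 5% DSS in tap water ad libitum for 7 days, freshly changed daily. Oral gavage at 60 mg/kg in 10% PEG 400 in D5W, or vehicle alone, began on the day of induction and continued twice daily for 7 days. Colons were then dissected. The macroscopic score combined colon shrinkage, stool consistency and colon damage.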

Integrin alpha-4/beta-1, sequence (P05556 whole entry, one chain of several): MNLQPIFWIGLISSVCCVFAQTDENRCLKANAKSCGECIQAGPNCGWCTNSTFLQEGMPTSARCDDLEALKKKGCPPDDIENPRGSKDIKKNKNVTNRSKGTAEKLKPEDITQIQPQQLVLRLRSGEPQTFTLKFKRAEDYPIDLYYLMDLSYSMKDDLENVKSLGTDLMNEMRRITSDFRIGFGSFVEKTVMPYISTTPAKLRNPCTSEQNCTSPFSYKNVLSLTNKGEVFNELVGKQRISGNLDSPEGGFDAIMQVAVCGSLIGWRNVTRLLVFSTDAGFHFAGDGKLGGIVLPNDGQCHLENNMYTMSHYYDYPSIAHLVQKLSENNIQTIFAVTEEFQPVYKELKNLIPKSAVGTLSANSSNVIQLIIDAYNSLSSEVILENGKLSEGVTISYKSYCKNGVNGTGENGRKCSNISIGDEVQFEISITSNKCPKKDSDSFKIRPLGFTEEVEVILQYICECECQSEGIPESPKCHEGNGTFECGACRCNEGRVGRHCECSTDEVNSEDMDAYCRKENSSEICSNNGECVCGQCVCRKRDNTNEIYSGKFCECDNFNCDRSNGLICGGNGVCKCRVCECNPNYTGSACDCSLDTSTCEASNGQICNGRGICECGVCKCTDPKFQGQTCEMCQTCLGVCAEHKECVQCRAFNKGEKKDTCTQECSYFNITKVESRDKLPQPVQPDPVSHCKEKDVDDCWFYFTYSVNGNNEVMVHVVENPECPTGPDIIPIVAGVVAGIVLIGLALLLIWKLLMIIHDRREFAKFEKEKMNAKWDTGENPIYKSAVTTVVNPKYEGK

Row | SMILES | IC50 (Integrin alpha-4/beta-1) [nM] | AUC [1] [µM·h] | half-life [2] [min] | bioavailability [3] [%] | IC50 (Integrin alpha-4/beta-7) [nM] | other results
1 | CCCN(C(=O)N[C@@H](Cc1ccc(-c2c(OC)cnn(C)c2=O)cc1)C(=O)O)c1ccccc1 | > 5000 |  |  |  |  | 
2 | COc1cnn(C)c(=O)c1-c1ccc(C[C@H](NC(=O)N(C)CC(C)C)C(=O)OCCO)cc1 |  | 47 | 24 | 14 |  | 
3 | Cn1ncc(OCCN2CCOCC2)c(-c2ccc(C[C@H](NC(=O)c3c(Cl)cccc3Cl)C(=O)O)cc2)c1=O | 66 |  |  |  |  | 
4 | Cn1ncc(N2CCCC2)c(-c2ccc(C[C@H](NC(=O)c3c(Cl)cccc3Cl)C(=O)O)cc2)c1=O | 110 |  |  |  |  | 
5 | COC(=O)N[C@@H](Cc1ccc(-c2c(OC)cnn(C)c2=O)cc1)C(=O)O | > 5000 |  |  |  |  | 
6 | COc1cnn(C)c(=O)c1-c1ccc(C[C@H](NC(=O)N(C)CC(C)C)C(=O)O)cc1 | 1800 | 5.2 | 54 | 3 |  | clearance [4]: 7.8 mL/min/kg; Vd [5]: 0.19 L/kg
7 | Cn1ncc(OC2CCCCC2)c(-c2ccc(C[C@H](NC(=O)c3c(Cl)cccc3Cl)C(=O)O)cc2)c1=O | 150 |  |  |  |  | 
8 | COc1cnn(C)c(=O)c1-c1ccc(C[C@H](NC(=O)OC(C)(C)C)C(=O)O)cc1 | > 5000 |  |  |  |  | 
9 | COc1cnn(C2CCCCC2)c(=O)c1-c1ccc(C[C@H](NC(=O)c2c(Cl)cccc2Cl)C(=O)O)cc1 | > 5000 |  |  |  | 330 | 
10 | COc1cnn(CCO)c(=O)c1-c1ccc(C[C@H](NC(=O)OC(C)(C)C)C(=O)O)cc1 | > 5000 | 1.6 | 12 | 1 | 110 | clearance [4]: 6 mL/min/kg; Vd [5]: 0.11 L/kg
11 | CCOC(=O)[C@H](Cc1ccc(-c2c(OC)cnn(C)c2=O)cc1)NC(=O)c1c(Cl)cccc1Cl |  | 2.3 |  | 4 |  | 
12 | COc1cnn(C)c(=O)c1-c1ccc(C[C@H](NC(=O)N(C)C)C(=O)O)cc1 | > 5000 |  |  |  | 1500 | 
13 | COc1cnn(CCO)c(=O)c1-c1ccc(C[C@H](NC(=O)OC(C)(C)C)C(=O)OCCO)cc1 |  | 51 | 66 | 31 |  | inhibition in vivo at 60 mg/kg (Mus musculus): 54%

Continued, in another order:

Row | IC50 (Integrin alpha-4/beta-1) [nM] | AUC [1] [µM·h] | half-life [2] [min] | bioavailability [3] [%] | IC50 (Integrin alpha-4/beta-7) [nM] | SMILES | other results
14 |  | 3.3 | 60 | 7 |  | COc1cnn(C)c(=O)c1-c1ccc(C[C@H](NC(=O)c2c(Cl)cccc2Cl)C(=O)OCCO)cc1 | 
15 | 280 |  |  |  | 8 | Cn1ncc(OC(F)F)c(-c2ccc(C[C@H](NC(=O)c3c(Cl)cccc3Cl)C(=O)O)cc2)c1=O | 
16 |  | 0.5 | 12 | 1 |  | COc1cnn(C)c(=O)c1-c1ccc(C[C@H](NC(=O)c2c(Cl)cccc2Cl)C(=O)O)cc1 | IC50 [6]: 43 nM; IC50 [7]: 14 nM; IC50 [8]: < 5 nM; clearance [4]: 22 mL/min/kg; Vd [5]: 0.4 L/kg
17 |  | 1.7 | 42 | 8 |  | COC(=O)[C@H](Cc1ccc(-c2c(OC)cnn(C)c2=O)cc1)NC(=O)c1c(Cl)cccc1Cl | 
18 |  |  |  |  | 100 | COc1cnn(Cc2ccccc2)c(=O)c1-c1ccc(C[C@H](NC(=O)c2c(Cl)cccc2Cl)C(=O)O)cc1 | 
19 | 170 |  |  |  | 2 | CCOc1cnn(C)c(=O)c1-c1ccc(C[C@H](NC(=O)c2c(Cl)cccc2Cl)C(=O)O)cc1 | 
20 | 130 |  |  |  |  | COc1cnn(CCO)c(=O)c1-c1ccc(C[C@H](NC(=O)c2c(Cl)cccc2Cl)C(=O)O)cc1 | 
21 |  |  |  |  | 49 | Cn1ncc(O)c(-c2ccc(C[C@H](NC(=O)c3c(Cl)cccc3Cl)C(=O)O)cc2)c1=O | 
22 | 1000 |  |  |  |  | COc1cnnc(O)c1-c1ccc(C[C@H](NC(=O)c2c(Cl)cccc2Cl)C(=O)O)cc1 | 
